Screening data: PubChem, several laboratories
Arrestin-AP2 inh = inhibitors of beta-arrestin/AP2 binding, primary screen, biochemical, GPCR trafficking, flow cytometry; beta-arrestin 1 C-terminal peptide binding to AP2 beta2-adaptin appendage (human); FITC-arrestin peptide / GST-AP2 beads; AP2 beta2 appendage carries R879A mutation; inhibition, % at 10 µM; 0.31% of 340,000 active; AID 504490, 2011;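 active = inhibition above a set limit, near 3 SD of compounds lacking own fluorescence, cut at about 54% in these data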
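Test system: GST-tagged AP2 beta2-adaptin appendage (R879A) on 4 µm glutathione beads; also added: fluorescein-tagged arrestin peptide at 50 nM final; timing: 12 min plus 1 h, RT; signal: flow cytometry, FL1 (488/535 nm); read-out: percent drop in bead-associated FITC signal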
GRK2 aptamer HTS = compounds blocking aptamer binding on GRK2 – biochemical, human GRK2, bead flow cytometry, HTS, primary screen; Beta-adrenergic receptor kinase 1 (Homo sapiens), P25098; FAM-aptamer displacement from GRK2; inhibition of aptamer binding, % at 10 µM; 0.59% of 330,000 active; AID 488847, 2010;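 active = inhibition of aptamer binding above 40%, roughly 3 SD of noise, on plates passing a quality check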;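 note: median bead fluorescence of bound FAM aptamer so fluorescent compounds give negative values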
TAG inh = inhibitors of triacylglycerol accumulation, primary screen, cell-based, uHTS, fluorescence, H9c2; inhibition, % at 12.5 µM; 0.66% of 230,000 active; AID 651582, 2012; H9c2 cells, Nile Red lipid (TAG) fluorescence; cells loaded with 200 µM oleic acid;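 active = pattern-corrected inhibition of lipid staining of at least 50% with the nuclear-stain viability signal not falling by more than 50%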
Lipid droplet = inhibitors of hepatocyte lipid droplet formation, primary screen, imaging, high-throughput imaging, BODIPY stain. 0.4% of 240,000 active. AID 1656, 2009. AML12 mouse hepatocytes, oleate lipid droplets. inhibition, % at 6.5 µM;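 active = lipid droplet intensity inhibited by at least 50%, with more than 500 cells counted; inconclusive = wells with under 300 cells, treated as cytotoxic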
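Test system: AML12 hepatocytes (mouse); reagent: oleate loading, 100 µM; dosing: one dose, 6.5 µM compound; incubation: overnight exposure; signal: fluorescence imaging, 20x objective, two fields per well; read-out basis: % inhibition of corrected integrated BODIPY droplet signal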
B2AR ag = beta2AR agonists driving receptor internalization, primary screen, cell-based, FAP fluorogen, flow cytometry; 0.43% of 340,000 active; Am2.2-beta2AR cells; Beta-2 adrenergic receptor (Homo sapiens), P07550; response, % (test concentration not listed);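 active = response above a set limit, near 3 SD of response in nonfluorescent compounds, cut at about 42% in these data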
Target sequence (P07550 whole entry, looked up): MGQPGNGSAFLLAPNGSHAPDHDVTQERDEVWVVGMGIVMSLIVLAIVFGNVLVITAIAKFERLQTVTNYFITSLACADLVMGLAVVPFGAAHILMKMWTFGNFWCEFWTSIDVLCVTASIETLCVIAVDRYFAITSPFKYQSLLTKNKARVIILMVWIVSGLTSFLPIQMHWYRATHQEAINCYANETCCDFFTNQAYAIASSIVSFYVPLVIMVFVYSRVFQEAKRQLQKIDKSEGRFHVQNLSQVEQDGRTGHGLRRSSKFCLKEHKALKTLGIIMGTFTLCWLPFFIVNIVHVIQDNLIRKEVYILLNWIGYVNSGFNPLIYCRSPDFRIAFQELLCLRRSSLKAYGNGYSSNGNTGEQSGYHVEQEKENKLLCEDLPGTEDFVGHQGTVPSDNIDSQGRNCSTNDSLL
NTR1 agonist = agonists of human NTR1, primary screen, imaging, U2OS cells, beta-arrestin-GFP, high content. activation, % at 20 µM. Neurotensin receptor type 1 (Homo sapiens), P30989. AID 493036, 2011. 0.17% of 330,000 active. NTR1-U2OS beta-arrestin-GFP spot imaging, agonist mode;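 active = activation at or above 40% of the spot to cytoplasm intensity ratio, with at least 20 cells analyzed; inconclusive = wells under 20 cells, flagged as cytotoxic or low count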
Beta2AR ag CP1 = beta2AR agonists via receptor internalization, confirmation, cell-based, FAP fluorogen, flow cytometry, single point, cherry pick 1; shares compounds with B2AR ag; Am2.2-beta2AR cells, FAP surface receptor; active compounds read low; percent response (surface receptor), % at 10 µM; 25% of 1,100 active; AID 540358, 2011;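 active = surface receptor percent response at or below 58%, roughly 3 SD from nonfluorescent compounds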
B2AR FAP counter = fluorescence artifact in beta-2AR agonist FAP counterscreen | 1,100 tested, under 10 active | shares compounds with B2AR ag | calls only at 10 µM | Am2.2 cells, FAP fluorogen flow cytometry; active compounds read low | AID 588765;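 active = percent response below a set limit in fluorescence channel 1 and below 50% in channel 8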
Numbers stand for hits; i = inactive; ? = inconclusive; nt = no result shown. Hits are enriched below; roughly 2% of the tested compounds scored in any of these assays.

SMILES | Arrestin-AP2 inh | GRK2 aptamer HTS | TAG inh | Lipid droplet | B2AR ag | NTR1 agonist | Beta2AR ag CP1 | B2AR FAP counter
COC(=O)c1sccc1-c1ccc(/C=N/OC(=O)c2cccs2)o1 | i | i | i | i | i | i | nt | nt
CCOc1ccc(S(=O)(=O)N2CCOCC2)cc1NC(=O)c1ccccc1F | i | i | nt | i | i | i | nt | nt
CC(C)c1nc2oc3c(N(C)CCO)ncnc3c2c2c1CCC2 | i | i | i | i | i | i | i | i
O=C(OCc1ccccc1C(F)(F)F)c1ccc(Br)c(S(=O)(=O)N2CCOCC2)c1 | i | nt | i | nt | i | nt | nt | nt
c1ccc(CNc2nc(N3CCN(Cc4ccccc4)CC3)nc3ccccc23)cc1 | i | i | i | i | i | i | i | i
CCOCC(=O)Nc1ccc(S(=O)(=O)N2CCC(c3nc4ccccc4[nH]3)CC2)cc1 | i | i | i | nt | i | i | nt | nt
CN(C(=O)c1ccc(NC(=O)Cc2cccc(NC(=O)C3CCN(C(=O)C4CCCCC4)CC3)c2)cc1)C1CCCC1 | i | i | i | nt | 54.1 | i | i | i
Cn1nc(-c2ccc(C(=O)NCCO)cc2)c2ccccc2c1=O | i | i | i | i | i | i | i | i
COC(=O)C1=C(C(=O)OC)C(c2ccccc2O)c2sc(=O)[nH]c2S1 (configuration not stated) | i | i | nt | i | 99.6 | i | i | i
CC(C)CNc1ncnc2c1sc1nc(N3CCOCC3)c3c(c12)CC(C)(C)OC3 | i | i | nt | nt | i | i | i | i
Cc1cc(NC(=O)c2ccccc2F)n(C(C)(C)C)n1 | i | i | i | i | i | i | nt | nt
COc1cc(/C=C2/SC(=S)N(C)C2=O)ccc1OC(=O)c1ccco1 | i | i | i | i | i | i | nt | nt
CCOc1ccccc1C(=O)NCC(=O)OCc1csc(CC(=O)Nc2ccc(C)cc2)n1 | i | i | i | nt | 85 | i | 12 | i
CNCC(O)c1ccc(OC(=O)C(C)(C)C)c(OC(=O)C(C)(C)C)c1 (configuration not stated) | i | i | i | nt | i | i | 45.5 | i
C=CCn1c(CCNC(=O)c2cccs2)nnc1SCC(=O)c1ccc(Br)cc1 | i | i | nt | i | 98.1 | i | 18.6 | i
CCCc1nc2oc3c(Cl)ncnc3c2c2c1CCCC2 | i | i | i | i | 43.6 | i | i | i
COc1ccccc1OCC(O)Cn1nc(C)cc1C (configuration not stated) | i | i | i | nt | i | i | nt | nt
COc1ccc(N2CCN(C(=O)CN(C)S(=O)(=O)c3cc(C)ccc3OC)CC2)cc1 | i | i | i | i | i | i | i | i
Cc1ccc([C@@H]2[C@@H]3C(=O)N(C)C(=O)[C@@H]3[C@]3(Cc4ccccc4)C(=O)N(Cc4ccccn4)CC(=O)N23)o1 | i | i | i | i | i | i | nt | nt
Cc1ccc(NC(=S)NNC(C)(C)C)cc1 | i | i | i | i | i | i | i | i
CCOc1ccc(S(=O)(=O)N2CCCCC2)cc1NC(=O)c1ccccc1 | i | nt | i | nt | i | nt | nt | nt
CCOc1ccccc1C(=O)NCC(=O)N(C)Cc1cccnc1 | i | i | nt | i | i | i | nt | nt
CN(CCO)C(=O)c1ccc(-c2nn(C)c(=O)c3ccccc23)cc1 | i | i | i | i | i | i | nt | nt
Cc1ccc(F)cc1NCC(=O)Nc1ccc(Br)cc1 | i | i | nt | i | 79.7 | i | i | i
CN(Cc1ccccc1)S(=O)(=O)c1ccc(NS(=O)(=O)Cc2ccccc2)cc1 | i | i | nt | i | 47.8 | i | 33.7 | i
SMILES | Arrestin-AP2 inh | GRK2 aptamer HTS | TAG inh | Lipid droplet | B2AR ag | NTR1 agonist | Beta2AR ag CP1 | B2AR FAP counter
COc1ccc(-n2c(Cc3cc(=O)[nH]c(=O)[nH]3)nnc2SCC(=O)NC2CCCC2)cc1 | i | i | i | nt | 52 | i | i | i
COc1ccc(OC)c(NC(=O)COc2ccc(Br)cc2)c1 | i | i | nt | i | 67.9 | i | i | i
CC1(C)C2CCC1(CS(=O)(=O)N1CCN(c3ccccc3F)CC1)C(=O)C2 (configuration not stated) | i | i | nt | i | 71.9 | i | i | i
Cc1cc(C)n(-c2nc(SCC(=O)Nc3nccs3)c3c4c(sc3n2)COC(C)(C)C4)n1 | i | i | i | nt | 92.8 | i | i | i
O=C(COc1ccc(F)cc1)N(Cc1cccc(Br)c1)C1CCS(=O)(=O)C1 (configuration not stated) | i | i | nt | i | 52.8 | i | i | i
COc1cccc(NC(=O)C(c2ccccc2)N2CCNC(=O)C2)c1 (configuration not stated) | i | i | i | i | i | i | nt | nt
Nc1nonc1C(=O)NCCNS(=O)(=O)c1ccc(F)cc1 | i | i | i | i | 65.1 | i | i | i
CCCCN(C(=O)c1ccc(NC(=O)C(C)C)cc1)c1ccccc1 | i | i | nt | i | 95.1 | i | 20.4 | i
O=C(OCc1c(F)cccc1Cl)c1cnccn1 | i | i | i | i | i | i | nt | nt
COC(=O)c1cccc(Nc2nc(-c3cccnc3)nc3ccccc23)c1 | i | i | i | i | i | i | nt | nt
COC(=O)[C@@]1(Cc2ccc(OC)cc2)[C@@H]2C(=CC(=O)[C@H]2CC(=O)C(=O)N(C)C)CN1C(=O)c1ccccc1 | nt | i | nt | i | nt | i | nt | nt
CN(CC(=O)N1CCN(c2ccc(F)cc2)CC1)S(=O)(=O)c1ccc(F)cc1 | i | i | nt | i | i | i | i | i
CCOc1ccc(-c2[nH]ncc2-c2ccc(OC)c(OC)c2)c(O)c1 | i | i | nt | nt | i | i | nt | nt
COc1ccc(-c2ccc(-c3cc(=O)oc4c(C(C)C)ccc(C)c34)cc2)cc1 | i | i | i | nt | i | i | nt | nt
CCCc1nc2oc3c(NCCCN(C)C)ncnc3c2c2c1CCCC2 | i | i | 62.7 | ? | i | i | i | i
Cc1c(Cl)cccc1N1C(=O)C(N2C(=O)c3cccc([N+](=O)[O-])c3C2=O)C1c1cccs1 (configuration not stated) | i | i | nt | nt | 52 | i | i | i
CCc1ccc(NC(=O)CSc2nc3n[nH]c(C)c3c(=N)n2-c2cccc(OC)c2)cc1 | i | i | nt | i | i | i | nt | nt
COc1cc2nc(N3CCNCC3)nc(N)c2cc1OC | i | i | nt | i | 61.2 | i | 51.0 | i
CCCC(=O)N1CCN(c2ccc(NC(=O)c3ccc([N+](=O)[O-])o3)cc2Cl)CC1 | i | nt | i | i | 42.3 | nt | 4.8 | i
